Assay results as given in ChEMBL document CHEMBL2203280, “Bicyclic peptidomimetics targeting secreted aspartic protease 2 (SAP2) from Candida albicans reveal a constrained inhibitory chemotype” (Bioorg Med Chem, 2012).

target: T1, Secreted aspartic protease 2 (Candida albicans, UniProt P0CS83); experiment: Inhibition of candida albicans SAP2
Method in brief: (§1)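 SAP2 protease (1 µg/mL solution) incubated with inhibitor in 0.05% (w/v) BSA, 50 mM sodium citrate pH 3.2, 30 min at 37 °C. Reaction stopped with 10% TCA, kept on ice 30 min, then centrifuged. Supernatant A280 read against a BSA-in-citrate blank. ΔOD per minute measured at inhibitor levels of 5, 1 and 0.1 µM and 5, 1 and 0.1 nM. Pepstatin A run as reference at the same concentrations.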

T1 sequence (P0CS83 whole entry): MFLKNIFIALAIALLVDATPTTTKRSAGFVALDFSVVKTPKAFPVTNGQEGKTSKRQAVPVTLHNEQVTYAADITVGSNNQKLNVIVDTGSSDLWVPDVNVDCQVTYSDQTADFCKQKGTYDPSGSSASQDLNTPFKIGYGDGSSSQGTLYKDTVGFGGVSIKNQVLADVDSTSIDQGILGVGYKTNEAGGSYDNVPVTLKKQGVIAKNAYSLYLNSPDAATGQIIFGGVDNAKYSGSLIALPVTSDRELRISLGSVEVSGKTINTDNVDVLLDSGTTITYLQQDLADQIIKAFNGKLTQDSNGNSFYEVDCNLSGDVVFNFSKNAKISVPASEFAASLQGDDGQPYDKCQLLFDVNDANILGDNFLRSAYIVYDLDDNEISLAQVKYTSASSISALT

| SMILES | Ki [nM] |
| --- | --- |
| CCCCNC(=O)[C@H](C[C@H](O)[C@H](CC1CCCCC1)NC(=O)[C@H](CCCC)N1CCN(C(=O)N2CCN(C)CC2)[C@H](Cc2ccccc2)C1=O)C(C)C | 12 |

target: Secreted aspartic protease 2 (Candida albicans) (UniProt P0CS83); experiment: Ratio of pepstatin A IC50 to compound IC50 for candida albicans SAP2 by spectrophotometric analysis; method in brief: as §1
Sequence (P0CS83 57-398 limits assumed): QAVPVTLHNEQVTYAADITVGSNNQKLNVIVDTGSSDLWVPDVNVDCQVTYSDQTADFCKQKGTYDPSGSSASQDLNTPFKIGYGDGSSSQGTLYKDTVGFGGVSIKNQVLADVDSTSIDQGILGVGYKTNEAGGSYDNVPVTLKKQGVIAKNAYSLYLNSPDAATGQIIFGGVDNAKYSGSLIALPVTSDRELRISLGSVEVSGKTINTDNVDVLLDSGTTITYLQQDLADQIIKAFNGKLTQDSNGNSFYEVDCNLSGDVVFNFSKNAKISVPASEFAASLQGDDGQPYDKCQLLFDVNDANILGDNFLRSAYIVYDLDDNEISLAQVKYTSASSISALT

| SMILES | Ratio IC50 |
| --- | --- |
| O=C([C@@H]1O[C@H]2CN(Cc3ccccc3)C(=O)[C@@H]1O2)N1CCCCC1 | 3 |

target: T1, Secreted aspartic protease 2; experiment: Inhibition of candida albicans SAP2 using 0.05% BSA as substrate by spectrophotometric analysis
Method in brief: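 SAP2 incubated with inhibitor in 0.05% (w/v) BSA substrate, 50 mM sodium citrate pH 3.2, for 30 min at 37 °C. Stopped with 10% (w/v) TCA, held on ice 30 min, centrifuged 3000 g 10 min. Supernatant A280 read against 0.05% BSA in citrate blank. ΔOD per min taken at six inhibitor concentrations, including 5, 1 and 0.1 nM. Pepstatin A run at matching concentrations.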

| SMILES | IC50 [nM] |
| --- | --- |
| O=C([C@H]1O[C@@H]2CN(Cc3ccccc3)C(=O)[C@H]1O2)N1CCCCC1 | 980 |
| CC(C)CC(=O)N[C@H](C(=O)N[C@H](C(=O)N[C@@H](CC(C)C)[C@@H](O)CC(=O)N[C@@H](C)C(=O)N[C@@H](CC(C)C)[C@@H](O)CC(=O)O)C(C)C)C(C)C [PEPSTATIN] | 90 |
| O=C([C@@H]1O[C@H]2CN(Cc3ccccc3)C(=O)[C@@H]1O2)N1CCCCC1 | 30 |
| COC(=O)[C@H](CC(C)C)N1C[C@H]2O[C@H](C(=O)N3CCCCC3)[C@H](O2)C1=O | > 10000 |
| CC(C)C[C@H](CO)NC(=O)C1O[C@@H]2CN(Cc3ccccc3)C(=O)[C@H]1O2 (stereo partly drawn) | > 10000 |
| COC(=O)[C@@H](CC(C)C)N1C[C@H]2O[C@H](C(=O)N3CCCCC3)[C@H](O2)C1=O | 740 |
| COC(=O)[C@@H](CC(C)C)N1C[C@@H]2O[C@@H](C(=O)N3CCCCC3)[C@@H](O2)C1=O | 890 |
| COC(=O)[C@H](CC(C)C)N1C[C@@H]2O[C@@H](C(=O)N3CCCCC3)[C@@H](O2)C1=O | 900 |
| CC(C)C[C@H](CO)NC(=O)C1O[C@H]2CN(Cc3ccccc3)C(=O)[C@@H]1O2 (stereo partly drawn) | > 10000 |
| CC(C)C[C@@H](CO)NC(=O)C1O[C@H]2CN(Cc3ccccc3)C(=O)[C@@H]1O2 (stereo partly drawn) | 550 |
| CC(C)C[C@@H](CO)NC(=O)C1O[C@@H]2CN(Cc3ccccc3)C(=O)[C@H]1O2 (stereo partly drawn) | 1100 |
